From ChEMBL document CHEMBL4699497, “Synthesis of indole-tethered [1,3,4]thiadiazolo and [1,3,4]oxadiazolo[3,2-a]pyrimidin-5-one hybrids as anti-pancreatic cancer agents” (Bioorg Med Chem Lett, 2020) come the findings set out here.

Where only a bound is given, the exact number is not on record here.

The experiment has as its system PANC-1. Nature of the experiment: Cytotoxicity against human PANC1 cells assessed as reduction in cell viability measured after 48 hrs by MTS assay. The class given is functional, cell-based. The note with it: for IC50: PANC-1, 48 h. The procedure, abridged: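 Human PANC-1 pancreatic cancer cells exposed to a range of doses of each compound for 48 h. Surviving cells quantified by MTS viability read-out, and IC50 derived from the dose-response curves.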
A general note: Formazan colour is commonly taken as a measure of viable cells.

Turning to `O=c1c(-n2ccc3ccccc32)cnc2sc(-c3ccc(Br)cc3)nn12`, the IC50 was greater than 100 µM.
Regarding `O=c1c(-n2ccc3ccccc32)cnc2sc(-c3ccccc3Cl)nn12`, the IC50 was greater than 100 µM.
As to `O=c1c(-n2ccc3ccccc32)cnc2sc(-c3cccc(Cl)c3)nn12`, the concentration for half-maximal inhibition (IC50) was greater than 100 µM.
`O=c1c(-n2ccc3ccccc32)cnc2oc(-c3ccccc3Cl)nn12`: the inhibition result is “Dose-dependent effect” and the IC50 was determined as 7.7 µM.
Regarding `Nc1ccn([C@@H]2O[C@H](CO)[C@@H](O)C2(F)F)c(=O)n1` [GEMCITABINE], the IC50 is greater than 500 µM.
Take `Cc1cc2ccccc2n1-c1cnc2oc(-c3ccc(Cl)cc3)nn2c1=O`: the inhibition entry was “Dose-dependent effect” and the IC50 turned out to be 40 µM.
`O=c1c(-n2ccc3ccccc32)cnc2oc(-c3ccc(Br)cc3)nn12`: the inhibition result was “Dose-dependent effect” and the IC50 amounted to 90.5 µM.
Consider `O=c1c(-n2ccc3ccccc32)cnc2oc(-c3ccccc3)nn12`, for which the inhibition result was “Dose-dependent effect” and the IC50 worked out at 21.1 µM.
Take `Cc1cc2ccccc2n1-c1cnc2sc(-c3ccccc3Cl)nn2c1=O`: the IC50 was greater than 100 µM.
For `Cc1cc2ccccc2n1-c1cnc2sc(-c3cccc(Br)c3)nn2c1=O`, the IC50 was greater than 100 µM.
On the same count and under the same terms, the same measure for `O=c1c(-n2ccc3ccccc32)cnc2sc(-c3cccc(Br)c3)nn12`: greater than 100 µM.
The same measure, in the same setting: the same measure for `O=c1c(-n2ccc3ccccc32)cnc2sc(-c3ccc(Cl)cc3)nn12`: greater than 100 µM.
As to `O=c1c(-n2ccc3ccccc32)cnc2oc(-c3ccc(Cl)cc3)nn12`, the inhibition entry is “Dose-dependent effect” and the IC50 worked out at 94.9 µM.
`Cc1cc2ccccc2n1-c1cnc2sc(-c3ccccc3)nn2c1=O`: the IC50 is greater than 100 µM.
As for `Cc1cc2ccccc2n1-c1cnc2sc(-c3ccc(Br)cc3)nn2c1=O`, the IC50 is greater than 100 µM.
Same read-out and setting: the same measure for `O=c1c(-n2ccc3ccccc32)cnc2sc(-c3ccccc3)nn12`: greater than 100 µM.

The term IC50 denotes the concentration that gives 50% inhibition.
